# Measurements from ChEMBL document CHEMBL4011598, “Sulfonamides as Selective NaV1.7 Inhibitors: Optimizing Potency and Pharmacokinetics While Mitigating Metabolic Liabilities” (J Med Chem, 2017).
# Activity calls are given as the source filed them. No cut-off for these calls is given here.
# What was measured:
# [1] = Aqueous solubility of the compound in PBS after 48 hrs by shake flask method; assay type: physicochemical
# [2] = target: T1, Cytochrome P450 1A2 (Homo sapiens, UniProt P05177); assay: Inhibition of CYP1A2 (unknown origin); assay type: ADME
# T1 sequence (P05177 whole entry): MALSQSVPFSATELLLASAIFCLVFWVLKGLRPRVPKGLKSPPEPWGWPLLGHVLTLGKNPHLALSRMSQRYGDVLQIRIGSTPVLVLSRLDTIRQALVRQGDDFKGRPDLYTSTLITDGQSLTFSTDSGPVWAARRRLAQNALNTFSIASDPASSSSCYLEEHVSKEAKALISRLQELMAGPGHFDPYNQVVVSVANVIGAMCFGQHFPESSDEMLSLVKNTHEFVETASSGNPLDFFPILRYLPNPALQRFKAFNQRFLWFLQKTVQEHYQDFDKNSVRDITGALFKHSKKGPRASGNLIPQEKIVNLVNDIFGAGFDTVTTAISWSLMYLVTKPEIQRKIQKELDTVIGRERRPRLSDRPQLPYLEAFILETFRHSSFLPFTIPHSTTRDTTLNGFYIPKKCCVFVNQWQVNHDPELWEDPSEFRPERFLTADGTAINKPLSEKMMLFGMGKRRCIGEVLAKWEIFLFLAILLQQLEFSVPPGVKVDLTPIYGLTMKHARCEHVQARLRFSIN
# [3] = target: T2, Sodium channel protein type 9 subunit alpha (Homo sapiens, UniProt Q15858); assay: Inhibition of human Nav1.7 expressed in HEK293 cells incubated for 3 to 5 mins at -125 mV holding potential by electrophysiology assay; assay type: cell-based
# T2 sequence (Q15858 whole entry): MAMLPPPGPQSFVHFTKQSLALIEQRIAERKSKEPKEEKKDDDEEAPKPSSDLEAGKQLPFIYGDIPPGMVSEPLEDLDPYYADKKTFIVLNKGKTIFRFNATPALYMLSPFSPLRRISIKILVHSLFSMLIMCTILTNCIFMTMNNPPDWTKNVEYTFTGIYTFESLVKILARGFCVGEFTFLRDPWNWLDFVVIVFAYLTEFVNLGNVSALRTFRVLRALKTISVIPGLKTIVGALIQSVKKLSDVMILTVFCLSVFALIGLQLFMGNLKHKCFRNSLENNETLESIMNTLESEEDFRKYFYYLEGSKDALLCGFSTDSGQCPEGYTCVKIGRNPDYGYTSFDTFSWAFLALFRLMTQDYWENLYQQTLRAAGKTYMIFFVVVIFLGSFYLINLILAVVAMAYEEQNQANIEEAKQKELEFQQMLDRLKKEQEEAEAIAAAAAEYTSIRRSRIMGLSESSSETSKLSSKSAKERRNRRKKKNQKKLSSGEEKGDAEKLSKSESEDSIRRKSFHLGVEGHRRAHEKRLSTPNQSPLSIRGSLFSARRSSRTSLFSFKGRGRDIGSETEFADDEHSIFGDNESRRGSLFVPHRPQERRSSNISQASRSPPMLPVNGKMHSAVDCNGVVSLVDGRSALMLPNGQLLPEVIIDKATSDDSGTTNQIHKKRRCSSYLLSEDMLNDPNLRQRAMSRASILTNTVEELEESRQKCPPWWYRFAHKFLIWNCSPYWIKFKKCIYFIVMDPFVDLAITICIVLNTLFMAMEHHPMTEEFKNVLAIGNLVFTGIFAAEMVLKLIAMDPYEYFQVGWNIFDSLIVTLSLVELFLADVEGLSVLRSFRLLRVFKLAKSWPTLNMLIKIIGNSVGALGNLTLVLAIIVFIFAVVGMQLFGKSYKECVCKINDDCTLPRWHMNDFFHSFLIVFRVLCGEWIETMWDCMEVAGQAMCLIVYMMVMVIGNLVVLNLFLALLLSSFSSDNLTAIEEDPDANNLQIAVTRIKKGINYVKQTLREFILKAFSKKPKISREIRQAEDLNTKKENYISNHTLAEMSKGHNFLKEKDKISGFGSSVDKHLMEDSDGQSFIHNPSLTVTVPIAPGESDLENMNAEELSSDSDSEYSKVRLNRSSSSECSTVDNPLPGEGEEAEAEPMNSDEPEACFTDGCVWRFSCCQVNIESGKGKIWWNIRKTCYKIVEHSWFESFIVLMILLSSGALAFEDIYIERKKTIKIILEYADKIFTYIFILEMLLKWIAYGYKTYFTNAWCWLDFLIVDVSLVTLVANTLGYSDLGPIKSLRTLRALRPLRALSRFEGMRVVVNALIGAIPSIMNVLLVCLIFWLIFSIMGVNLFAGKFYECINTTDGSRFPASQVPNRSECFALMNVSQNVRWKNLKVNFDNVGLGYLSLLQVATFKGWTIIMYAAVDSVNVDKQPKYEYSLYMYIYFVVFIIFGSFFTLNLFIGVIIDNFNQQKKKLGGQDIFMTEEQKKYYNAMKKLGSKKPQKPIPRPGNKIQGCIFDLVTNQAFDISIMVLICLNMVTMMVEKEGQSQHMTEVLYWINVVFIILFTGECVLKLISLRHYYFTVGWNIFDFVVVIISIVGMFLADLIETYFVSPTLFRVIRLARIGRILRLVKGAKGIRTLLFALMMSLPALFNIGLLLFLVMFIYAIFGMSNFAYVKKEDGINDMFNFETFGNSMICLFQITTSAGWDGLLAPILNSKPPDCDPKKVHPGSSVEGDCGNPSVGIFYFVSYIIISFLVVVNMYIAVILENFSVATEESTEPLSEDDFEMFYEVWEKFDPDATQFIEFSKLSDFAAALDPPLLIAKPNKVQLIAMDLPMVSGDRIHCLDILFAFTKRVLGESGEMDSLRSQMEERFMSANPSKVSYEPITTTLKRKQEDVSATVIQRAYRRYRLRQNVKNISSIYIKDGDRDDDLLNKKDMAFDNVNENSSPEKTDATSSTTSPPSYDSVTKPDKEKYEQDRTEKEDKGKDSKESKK
# [4] = Oral bioavailability in dog at 2 mg/kg; assay type: ADME, organism-based, Canis lupus familiaris; details: in vivo
# [5] = tested on: Plasma; assay: Unbound plasma concentration in C57Bl/6 mouse at 30 mg/kg, po; assay type: ADME, organism-based; details: in vivo
# [6] = Ratio of unbound plasma concentration in C57Bl/6 mouse at 300 mg/kg, po to IC50 for human Nav1.7 at -125 mV holding potential
# [7] = Total clearance in rat at 0.5 mg/kg, iv; assay type: ADME, organism-based; details: in vivo
# Procedure, shortened: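 Male rats given a single 0.5 mg/kg iv dose in DMSO. Unbound clearance (CLu) is total clearance divided by fu, the unbound fraction in plasma.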
# [8] = tested on: Mus musculus; assay: Antipruriceptive activity in C57Bl/6 mouse assessed as reduction in number of histamine-induced scratching bouts at 30 to 300 mg/kg, po administered 4 hrs prior to histamine challenge measured over 15 mins; assay type: functional, organism-based
# [9] = target: Sodium channel protein type 9 subunit alpha (Mus musculus, UniProt Q62205); assay: Inhibition of mouse Nav1.7 expressed in HEK293 cells incubated for 3 to 5 mins at -125 mV holding potential by electrophysiology assay; assay type: cell-based
# [10] = tested on: Canis familiaris; assay: Unbound clearance in dog at 0.25 mg/kg, iv; assay type: ADME, organism-based, Canis lupus familiaris; details: in vivo
# Procedure, shortened: (§1)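 Male dogs received a single 0.25 mg/kg iv dose in DMSO. Unbound clearance (CLu) is total clearance divided by fu, the unbound fraction in plasma.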
# [11] = tested on: Plasma; assay: Total plasma concentration in C57Bl/6 mouse at 100 mg/kg, po; assay type: ADME, organism-based; details: in vivo
# [12] = target: Cytochrome P450 2D6 (Homo sapiens, UniProt P10635); assay: Inhibition of CYP2D6 (unknown origin); assay type: ADME
# Cytochrome P450 2D6, sequence (P10635 whole entry): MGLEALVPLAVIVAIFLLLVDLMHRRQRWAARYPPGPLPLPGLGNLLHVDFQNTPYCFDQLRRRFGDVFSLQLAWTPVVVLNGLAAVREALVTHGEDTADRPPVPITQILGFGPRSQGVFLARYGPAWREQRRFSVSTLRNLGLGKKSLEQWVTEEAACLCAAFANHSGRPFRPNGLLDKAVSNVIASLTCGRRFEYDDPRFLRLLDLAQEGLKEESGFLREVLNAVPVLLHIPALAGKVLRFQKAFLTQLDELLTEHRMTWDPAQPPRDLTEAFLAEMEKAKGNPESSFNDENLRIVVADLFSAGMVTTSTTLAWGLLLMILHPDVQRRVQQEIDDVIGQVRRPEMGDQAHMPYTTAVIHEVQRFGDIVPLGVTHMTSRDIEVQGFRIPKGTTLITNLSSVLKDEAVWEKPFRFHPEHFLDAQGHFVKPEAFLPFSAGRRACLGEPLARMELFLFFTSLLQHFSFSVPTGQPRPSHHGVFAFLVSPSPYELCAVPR
# [13] = target: Sodium channel protein type 4 subunit alpha (Homo sapiens, UniProt P35499); assay: Inhibition of human Nav1.4 expressed in HEK293 cells assessed as reduction in peak inward current by ionworks quattro electrophysiology assay; assay type: cell-based
# Sodium channel protein type 4 subunit alpha, sequence (P35499 whole entry): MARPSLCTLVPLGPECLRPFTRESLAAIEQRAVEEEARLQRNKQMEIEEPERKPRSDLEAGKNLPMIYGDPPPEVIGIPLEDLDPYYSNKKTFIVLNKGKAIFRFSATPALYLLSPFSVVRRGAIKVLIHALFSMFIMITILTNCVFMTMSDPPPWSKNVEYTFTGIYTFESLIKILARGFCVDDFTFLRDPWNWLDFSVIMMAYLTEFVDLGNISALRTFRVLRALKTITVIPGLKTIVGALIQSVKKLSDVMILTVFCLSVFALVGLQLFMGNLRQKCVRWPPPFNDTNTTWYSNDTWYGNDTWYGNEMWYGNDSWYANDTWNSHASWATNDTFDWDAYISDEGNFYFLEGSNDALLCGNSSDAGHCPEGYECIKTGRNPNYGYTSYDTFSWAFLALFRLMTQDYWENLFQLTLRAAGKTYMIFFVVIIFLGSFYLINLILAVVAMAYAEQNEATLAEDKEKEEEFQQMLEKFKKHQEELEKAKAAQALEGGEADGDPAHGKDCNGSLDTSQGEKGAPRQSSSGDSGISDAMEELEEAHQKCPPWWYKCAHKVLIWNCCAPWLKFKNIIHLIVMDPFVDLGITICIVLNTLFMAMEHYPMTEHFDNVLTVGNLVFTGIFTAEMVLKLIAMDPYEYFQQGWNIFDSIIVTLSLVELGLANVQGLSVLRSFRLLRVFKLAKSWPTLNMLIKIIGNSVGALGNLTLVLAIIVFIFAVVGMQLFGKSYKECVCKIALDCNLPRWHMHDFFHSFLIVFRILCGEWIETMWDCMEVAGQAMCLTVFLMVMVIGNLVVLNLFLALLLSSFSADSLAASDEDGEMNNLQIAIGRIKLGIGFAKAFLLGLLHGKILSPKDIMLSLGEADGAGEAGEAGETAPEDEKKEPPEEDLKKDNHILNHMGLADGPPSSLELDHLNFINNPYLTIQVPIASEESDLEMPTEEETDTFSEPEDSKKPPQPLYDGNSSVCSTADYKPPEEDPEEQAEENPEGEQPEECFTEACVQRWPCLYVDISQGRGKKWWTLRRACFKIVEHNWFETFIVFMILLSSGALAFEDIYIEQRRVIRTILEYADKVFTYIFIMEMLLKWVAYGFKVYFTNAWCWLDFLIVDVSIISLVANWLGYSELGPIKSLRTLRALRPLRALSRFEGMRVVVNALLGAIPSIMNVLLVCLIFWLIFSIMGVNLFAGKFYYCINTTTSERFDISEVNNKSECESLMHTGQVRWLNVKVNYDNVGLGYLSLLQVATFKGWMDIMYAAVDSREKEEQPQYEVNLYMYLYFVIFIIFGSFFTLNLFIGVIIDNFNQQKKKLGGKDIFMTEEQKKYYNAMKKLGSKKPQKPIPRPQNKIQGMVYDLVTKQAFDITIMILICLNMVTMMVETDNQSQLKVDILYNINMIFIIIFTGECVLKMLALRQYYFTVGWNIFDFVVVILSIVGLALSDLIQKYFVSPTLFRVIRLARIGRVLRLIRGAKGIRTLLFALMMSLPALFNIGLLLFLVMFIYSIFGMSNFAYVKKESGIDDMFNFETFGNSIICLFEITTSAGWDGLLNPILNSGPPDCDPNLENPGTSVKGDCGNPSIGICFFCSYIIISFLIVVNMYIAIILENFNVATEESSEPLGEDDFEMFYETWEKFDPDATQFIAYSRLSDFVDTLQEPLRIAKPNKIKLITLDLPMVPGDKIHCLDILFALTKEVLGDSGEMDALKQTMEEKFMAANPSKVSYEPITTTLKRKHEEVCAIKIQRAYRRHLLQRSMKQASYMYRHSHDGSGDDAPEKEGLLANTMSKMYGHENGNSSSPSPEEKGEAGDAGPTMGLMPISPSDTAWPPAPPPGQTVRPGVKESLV
# [14] = target: T2, Sodium channel protein type 9 subunit alpha; assay: Inhibition of human Nav1.7 at resting/closed state expressed in HEK293 cells at -140 mV holding potential by manual whole cell patch clamp electrophysiology assay; assay type: cell-based
# [15] = tested on: Plasma; assay: Unbound plasma concentration in C57Bl/6 mouse at 300 mg/kg, po; assay type: ADME, organism-based; details: in vivo
# [16] = target: Sodium channel protein type 1 subunit alpha (Homo sapiens, UniProt P35498); assay: Inhibition of human Nav1.1 expressed in HEK293 cells assessed as reduction in peak inward current by ionworks quattro electrophysiology assay; assay type: cell-based
# [17] = tested on: Plasma; assay: Unbound plasma concentration in C57Bl/6 mouse at 100 mg/kg, po; assay type: ADME, organism-based; details: in vivo
# [18] = target: Cytochrome P450 2C9 (Homo sapiens, UniProt P11712); assay: Inhibition of CYP2C9 (unknown origin); assay type: ADME
# Cytochrome P450 2C9, sequence (P11712 whole entry): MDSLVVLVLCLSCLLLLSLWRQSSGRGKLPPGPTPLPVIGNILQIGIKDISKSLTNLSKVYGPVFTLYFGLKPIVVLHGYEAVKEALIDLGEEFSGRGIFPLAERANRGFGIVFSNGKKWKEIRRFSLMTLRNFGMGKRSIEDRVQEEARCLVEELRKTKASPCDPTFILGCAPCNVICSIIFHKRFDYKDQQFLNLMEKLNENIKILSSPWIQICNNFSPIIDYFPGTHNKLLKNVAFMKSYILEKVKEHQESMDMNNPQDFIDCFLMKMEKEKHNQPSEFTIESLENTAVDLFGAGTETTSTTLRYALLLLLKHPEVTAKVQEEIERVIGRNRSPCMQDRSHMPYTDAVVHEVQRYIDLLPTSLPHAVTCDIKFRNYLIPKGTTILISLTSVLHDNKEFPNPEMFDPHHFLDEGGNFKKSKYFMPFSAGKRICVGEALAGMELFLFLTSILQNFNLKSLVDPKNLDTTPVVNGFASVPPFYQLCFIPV
# [19] = Unbound fraction in dog plasma at 5 uM by LC-MS/MS method; assay type: ADME, cell-free, Canis lupus familiaris
# [20] = target: Voltage-gated inwardly rectifying potassium channel KCNH2 (Homo sapiens, UniProt Q12809); assay: Inhibition of human hERG by patch clamp method
# [21] = tested on: Plasma; assay: Total plasma concentration in C57Bl/6 mouse at 30 mg/kg, po; assay type: ADME, organism-based; details: in vivo
# [22] = tested on: Plasma; assay: Total plasma concentration in C57Bl/6 mouse at 300 mg/kg, po; assay type: ADME, organism-based; details: in vivo
# [23] = Intrinsic clearance in human liver microsomes at 1 uM after 1 to 40 mins in presence of NADPH by LC-MS/MS analysis; assay type: ADME, microsome; details: read-out: CLH
# [24] = tested on: Mus musculus; assay: Toxicity in naive C57Bl/6 mouse assessed as effect on basic locomotor movement at 30 to 300 mg/kg, po measured after 4 hrs for 60 mins by open field test; assay type: organism-based; details: in vivo
# [25] = target: T3, PXR (NR1I2) (Homo sapiens, UniProt O75469); assay: Activation of human PXR at 10 uM in presence of rifampicin; assay type: ADME; details: read-out: Activity
# T3 sequence (O75469 whole entry): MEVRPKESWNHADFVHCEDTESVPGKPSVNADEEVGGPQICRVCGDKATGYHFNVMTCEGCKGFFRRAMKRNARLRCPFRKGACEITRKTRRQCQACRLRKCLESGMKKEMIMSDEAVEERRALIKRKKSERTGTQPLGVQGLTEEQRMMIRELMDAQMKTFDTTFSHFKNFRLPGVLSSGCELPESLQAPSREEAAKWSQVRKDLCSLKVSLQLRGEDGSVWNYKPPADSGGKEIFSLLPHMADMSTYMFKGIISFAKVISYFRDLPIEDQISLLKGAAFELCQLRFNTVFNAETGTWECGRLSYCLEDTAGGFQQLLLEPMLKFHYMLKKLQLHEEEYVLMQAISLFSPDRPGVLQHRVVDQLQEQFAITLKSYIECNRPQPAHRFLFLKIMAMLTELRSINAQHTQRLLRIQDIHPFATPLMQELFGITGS
# [26] = Oral bioavailability in rat at 10 mg/kg; assay type: ADME, organism-based; details: in vivo
# [27] = target: Sodium channel protein type 3 subunit alpha (Homo sapiens, UniProt Q9NY46); assay: Inhibition of human Nav1.3 expressed in CHO cells assessed as reduction in peak inward current by ionworks quattro electrophysiology assay; assay type: cell-based
# [28] = AUC in rat at 10 mg/kg, po; assay type: ADME, organism-based; details: in vivo
# [29] = Total clearance in dog at 0.25 mg/kg, iv; assay type: ADME, organism-based, Canis lupus familiaris; details: in vivo; procedure, shortened: as §1
# [30] = target: Sodium channel protein type 5 subunit alpha (Homo sapiens, UniProt Q14524); assay: Inhibition of human Nav1.5 expressed in HEK293 cells assessed as reduction in peak inward current by ionworks quattro electrophysiology assay; assay type: cell-based
# [31] = Half life in dog at 0.25 mg/kg, iv; assay type: ADME, organism-based, Canis lupus familiaris; details: in vivo; procedure, shortened: as §1
# [32] = target: T2, Sodium channel protein type 9 subunit alpha; assay: Inhibition of human Nav1.7 expressed in HEK293 cells assessed as reduction in peak inward current by ionworks quattro electrophysiology assay; assay type: cell-based
structure (smiles),measurement,setting,value
COc1cc(-c2cccc(C(F)(F)F)c2)c(F)cc1-c1nccc2cc(S(=O)(=O)Nc3ccon3)ccc12,solubility thermodynamic at 48 h,[1],432 µM
same,IC50,[2],> 15 µM
same,IC50,[3],0.036 µM
same,bioavailability,[4],63%
same,Cp(f),[5],0.246 µM
same,Ratio,[6],45
same,clearance,[7],3.83 mL/min/kg
same,Activity,[8],Active
same,IC50,[9],0.036 µM
same,CL free,[10],60 mL/min/kg
same,concentration,[11],106 µM
same,IC50,[12],> 15 µM
same,IC50,[13],12 µM
same,IC50,[14],4 µM
same,Cp(f),[15],1.59 µM
same,IC50,[16],17 µM
same,Cp(f),[17],1.23 µM
same,IC50,[18],0.43 µM
same,fraction unbound at 5 µM,[19],0.0066
same,IC50,[20],> 10 µM
same,concentration,[21],21.2 µM
same,concentration,[22],137 µM
same,microsomal CLint at 1 µM,[23],< 14 µL/min/mg
same,Activity,[24],Non-Toxic
same,activity at 10 µM,[25],1%
same,bioavailability,[26],54%
same,IC50,[27],6.9 µM
same,AUC,[28],44.2 µM·h
same,clearance,[29],0.383 mL/min/kg
same,IC50,[30],12 µM
same,half-life,[31],20 h
same,IC50,[32],0.017 µM
